Like-named read-outs stand apart in the source and are kept apart here.
What was measured:
FPR2 [1] = target: T1, FPR2 (Homo sapiens, UniProt P25090); assay: Ca2+ mobilization in FPR2-transfected HL60 cells; type: cell-based
T1 sequence (P25090 1-351): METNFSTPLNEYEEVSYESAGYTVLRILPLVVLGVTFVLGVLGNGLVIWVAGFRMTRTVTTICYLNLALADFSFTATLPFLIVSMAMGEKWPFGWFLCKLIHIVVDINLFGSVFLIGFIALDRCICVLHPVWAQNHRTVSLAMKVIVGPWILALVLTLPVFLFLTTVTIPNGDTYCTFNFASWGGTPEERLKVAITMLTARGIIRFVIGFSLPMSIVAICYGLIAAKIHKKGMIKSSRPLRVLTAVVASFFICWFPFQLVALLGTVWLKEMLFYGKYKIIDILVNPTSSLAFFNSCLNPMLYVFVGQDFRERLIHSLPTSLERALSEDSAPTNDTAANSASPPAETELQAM

human neutrophils [2] = assay: Human neutrophil chemotaxis; type: cell-based; details: read-out: Chemotaxis EC50
How it was run: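 Neutrophils from healthy-donor blood purified by dextran sedimentation, Histopaque 1077 gradient and hypotonic red-cell lysis, then washed twice into Ca/Mg-free HBSS; preparations >95% pure by light microscopy and >98% viable by trypan blue.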

human neutrophils [3] = assay: Desensitization of human neutrophil chemotaxis toward WKYMVm; type: cell-based; details: 0.5 h, read-out: Chemotaxis IC50
[4] = test system: CFA-induced rheumatoid arthritis in rats; assay: Paw pressure test in CFA-induced rheumatoid arthritis; type: in vivo, rat
[5] = test system: CFA-induced rheumatoid arthritis in rats; assay: Incapacitance test in CFA-induced rheumatoid arthritis; type: in vivo, rat; details: for Δ Weight (incapacitance test): day 14 after CFA
FPR1 [6] = target: T2, FPR1 (Homo sapiens, UniProt P21462); assay: Ca2+ mobilization in FPR1-transfected HL60 cells; type: cell-based
T2 sequence (P21462 1-350): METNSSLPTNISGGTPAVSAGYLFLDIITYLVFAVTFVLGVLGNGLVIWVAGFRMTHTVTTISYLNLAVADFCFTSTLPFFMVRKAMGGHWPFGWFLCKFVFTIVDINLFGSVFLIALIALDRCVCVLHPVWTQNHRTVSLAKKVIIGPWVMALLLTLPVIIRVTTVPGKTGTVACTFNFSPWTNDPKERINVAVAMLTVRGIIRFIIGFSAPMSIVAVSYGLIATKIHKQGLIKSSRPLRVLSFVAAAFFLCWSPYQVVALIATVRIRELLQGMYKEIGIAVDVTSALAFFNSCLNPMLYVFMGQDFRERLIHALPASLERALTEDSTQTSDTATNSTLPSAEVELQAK

[7] = test system: collagen-induced arthritis and antigen-induced arthritis; details: 30 mg/kg i.p., mice, both models; cited from earlier work
FPR1 [8] = target: T2, FPR1; details: read-out: FPR1 EC50; EC10; cited from earlier work
FPR2 [9] = target: T1, FPR2; details: read-out: FPR2 EC50; EC10; cited from earlier work
FPR3 = details: read-out: FPR3 EC50; EC10; cited from earlier work

For COc1cccc(-c2cc(C#N)c(=O)n(CC(=O)Nc3ccc(Br)cc3)c2C)c1 [Compound 2a, N-(4-Bromophenyl)-2-[3-cyano-5-(3-methoxyphenyl)-6-methyl-2-oxopyridin-1(2H)-yl]acetamide], the “preference for FPR2 versus FPR1” value (FPR2 [1]; ratio of EC50 values) was 10 fold, the EC50 (human neutrophils [2]) was 20 ± 4 nM and the IC50 (human neutrophils [3]) was 6100 ± 1100 nM. For the same compound, the “effect on pain threshold (paw pressure test)” value ([4]; 10 mg/kg p.o., day 14 after CFA) was “effective between 30 and 60 min”, the “pain threshold (paw pressure test)” value ([4]; 30 mg/kg p.o., day 14 after CFA, 15 to 45 min, CFA + vehicle 37.5 ± 1 g) was 63.3 ± 2 g and the “effect on postural unbalance (incapacitance test)” value ([5]; 10 and 30 mg/kg p.o., between 15 and 60 min after administration) was “significantly reduced the postural unbalance”.

With COc1ccc(-c2cc(C#N)c(=O)n(CC(=O)Nc3ccc(Br)cc3)c2C)cc1 [Compound 2b, N-(4-Bromophenyl)-2-[3-cyano-5-(4-methoxyphenyl)-6-methyl-2-oxopyridin-1(2H)-yl]acetamide] the EC50 (FPR1 [6]) was 1000 ± 200 nM and the EC50 (FPR2 [1]) was 480 ± 80 nM.

In the case of COc1ccc(-c2cc(C#N)c(=O)n(CC(=O)Nc3ccc(Br)cc3)c2C)cc1OC [Compound 2c, N-(4-Bromophenyl)-2-[3-cyano-5-(3,4-dimethoxyphenyl)-6-methyl-2-oxopyridin-1(2H)-yl]acetamide], the EC50 (FPR1 [6]) is reported as 33200 ± 4900 nM, the EC50 (FPR2 [1]) is reported as 600 ± 200 nM and the EC50 (human neutrophils [2]) is reported as 60 ± 15 nM. It also gave an IC50 (human neutrophils [3]) of 18800 ± 3200 nM.

CCOC(=O)c1cc(C#N)c(=O)n(CC(=O)Nc2ccc(Br)cc2)c1C [Compound 2d, 1-[(4-Bromophenylcarbamoyl)-methyl]-5-cyano-2-methyl-6-oxo-1,6-dihydropyridine-3-carboxylic acid ethyl ester] showed an EC50 (FPR1 [6]; read-out: FPR1-HL60 EC50, Ca2+ mobilization, mean of three independent experiments, N.A. = no activity (efficacy < 20% and EC50 < 50 μM as printed)) of 3000 nM, an EC50 (human neutrophils [2]) of 13 ± 1 nM and an IC50 (human neutrophils [3]) of 8400 ± 1200 nM.

For CCOC(=O)c1cc(C(=O)Nc2cccc(OC)c2)c(=O)n(CC(=O)Nc2ccc(Br)cc2)c1C [Compound 6a, 1-[(4-Bromophenylcarbamoyl)methyl]-5-(3-methoxyphenylcarbamoyl)-2-methyl-6-oxo-1,6-dihydropyridine-3-carboxylic acid ethyl ester], the EC50 (FPR1 [6]) was 400 ± 100 nM, the “preference for FPR1” value (FPR1 [6]; FPR1 versus FPR2 EC50) was “about 72 fold” and the EC50 (FPR2 [1]) was 28900 ± 2700 nM.

In the case of CCOC(=O)c1cc(C(=O)Nc2ccc(OC)cc2)c(=O)n(CC(=O)Nc2ccc(Br)cc2)c1C [Compound 6b, 1-[(4-Bromophenylcarbamoyl)methyl]-5-(4-methoxyphenylcarbamoyl)-2-methyl-6-oxo-1,6-dihydropyridine-3-carboxylic acid ethyl ester], the EC50 (FPR1 [6]) is reported as 7900 ± 1400 nM and the EC50 (FPR2 [1]) is reported as 16400 ± 3300 nM.

With COc1cccc(NC(=O)c2cc(-c3ccncc3)c(C)n(CC(=O)Nc3ccc(Br)cc3)c2=O)c1 [Compound 6c, 1-[(4-Bromophenylcarbamoyl)methyl]-2-methyl-6-oxo-1,6-dihydro-[3,4′]bipyridinyl-5-carboxylic acid (3-methoxyphenyl) amide] the EC50 (FPR1 [6]) was 1400 ± 400 nM and the EC50 (FPR2 [1]) was 1800 ± 210 nM.

In the case of COc1cccc(NC(=O)c2cc(C#N)c(=O)n(CC(=O)Nc3ccc(Br)cc3)c2C)c1 [Compound 9a, 1-[(4-Bromophenylcarbamoyl)methyl]-5-cyano-2-methyl-6-oxo-1,6-dihydro-pyridine-3-carboxylic acid (3-methoxyphenyl) amide], the EC50 (FPR1 [6]) is reported as 3900 ± 1200 nM and the EC50 (FPR2 [1]) is reported as 310 ± 90 nM.

Work on COc1ccc(NC(=O)c2cc(C#N)c(=O)n(CC(=O)Nc3ccc(Br)cc3)c2C)cc1 [Compound 9b, 1-[(4-Bromophenylcarbamoyl)methyl]-5-cyano-2-methyl-6-oxo-1,6-dihydro-pyridine-3-carboxylic acid (4-methoxyphenyl) amide] yielded an EC50 (FPR1 [6]) of 960 ± 390 nM and an EC50 (FPR2 [1]) of 440 ± 120 nM.

Work on CCCn1ccc(=O)n(CC(=O)Nc2ccc(Br)cc2)c1=O [Compound 11d, N-(4-Bromophenyl)-2-(2,6-dioxo-3-propyl-3,6-dihydropyrimidin-1(2H)-yl)acetamide] yielded an EC50 (FPR1 [6]) of 5500 ± 1600 nM and an EC50 (FPR2 [1]) of 4100 ± 1300 nM.

For CC(C)c1c(NC(=O)Nc2ccc(Cl)cc2)c(=O)n(-c2ccccc2)n1C [Cpd43], the “effect on arthritis disease severity” value [7] is listed as “significantly reduced disease severity”.

In the case of COc1cccc(Nc2c(C(C)=O)c(C)nn(CC(=O)Nc3ccc(Br)cc3)c2=O)c1 [EC10], the “effect on pain threshold (paw pressure test)” value ([4]; 10 and 30 mg/kg p.o., between 15 and 60 min, similar efficacy as EC3) is listed as “increased the pain threshold”, the “Δ Weight (incapacitance test)” value ([5]; 10 and 30 mg/kg p.o., 15 to 60 min, CFA + vehicle 62.8 ± 3.1 g) is listed as 40.2 ± 1.1 g and the EC50 (FPR1 [8]) is listed as 45 nM. For the same compound, the EC50 (FPR2 [9]) was 170 nM and the EC50 (FPR3) was 210 nM.

With CC(C)Cc1ccc(C(C)C(=O)O)cc1 (centres unmarked) [Ibuprofen, ibuprofen, reference compound] the “Δ Weight (incapacitance test)” value ([5]; 100 mg kg−1 p.o., 15 to 30 min, CFA + vehicle 62.6 ± 2.5 g) was 34.7 ± 6.1 g.

— paper PMC7409366 (Bioorganic chemistry, 2020)
